ChEMBL document CHEMBL3286116, “Synthesis, biological evaluation and structure-activity correlation study of a series of imidazol-based compounds as Candida albicans inhibitors” (Eur J Med Chem, 2014)

Legend:
Candida albicans [1] = assay: Antifungal activity against Candida albicans ATCC 90028 after 48 hrs by CLSI broth microdilution method; format: functional; settings: ATCC 90028, 48 h
Summary of the method: (§1)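 Yeast CLSI broth microdilution (M27-A3). Compounds dissolved in DMSO at 100× the top test concentration, then diluted as serial two-fold dilutions in RPMI 1640 to final 0.125–64. Inoculum was 1.0–1.5 × 10^3 cells mL−1, incubated at 35 °C and read for growth at 48 h. MIC is the lowest concentration giving ≥50% growth inhibition versus growth control. Reported as the median of five replicates and as the geometric mean.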

Candida albicans [2] = assay: Antifungal activity against Candida albicans ATCC 20891 after 48 hrs by CLSI broth microdilution method; format: functional; settings: ATCC 20891, 48 h; summary of the method: as §1
Candida albicans [3] = assay: Antifungal activity against Candida albicans PMC 1011 after 48 hrs by CLSI broth microdilution method; format: functional; settings: PMC 1011, 48 h; summary of the method: as §1
Pichia kudriavzevii [4] = assay: Antifungal activity against Candida krusei DSM 6128 after 48 hrs by CLSI broth microdilution method; format: functional; settings: DSM 6128, 48 h; summary of the method: as §1
Pichia kudriavzevii [5] = assay: Antifungal activity against Candida krusei PMC 0613 after 48 hrs by CLSI broth microdilution method; format: functional; settings: PMC 0613, 48 h; summary of the method: as §1
Candida tropicalis [6] = assay: Antifungal activity against Candida tropicalis PMC 0910 after 48 hrs by CLSI broth microdilution method; format: functional; settings: PMC 0910, 48 h; summary of the method: as §1
Candida tropicalis [7] = assay: Antifungal activity against Candida tropicalis DSM 11953 after 48 hrs by CLSI broth microdilution method; format: functional; settings: DSM 11953, 48 h; summary of the method: as §1
Candida parapsilosis [8] = assay: Antifungal activity against Candida parapsilosis DSM 11224 after 48 hrs by CLSI broth microdilution method; format: functional; settings: Lodderomyces parapsilosis, DSM 11224, 48 h; summary of the method: as §1
Candida parapsilosis [9] = assay: Antifungal activity against Candida parapsilosis ATCC 22019 after 48 hrs by CLSI broth microdilution method; format: functional; settings: Lodderomyces parapsilosis, ATCC 22019, 48 h; summary of the method: as §1
Nakaseomyces glabratus [10] = assay: Antifungal activity against Candida glabrata PMC 0805 after 48 hrs by CLSI broth microdilution method; format: functional; settings: PMC 0805, 48 h; summary of the method: as §1
Nakaseomyces glabratus [11] = assay: Antifungal activity against Candida glabrata PMC 0807 after 48 hrs by CLSI broth microdilution method; format: functional; settings: PMC 0807, 48 h; summary of the method: as §1
Cryptococcus neoformans [12] = assay: Antifungal activity against Cryptococcus neoformans PMC 2123 after 72 hrs by CLSI broth microdilution method; format: functional; settings: PMC 2123, 72 h
Summary of the method: (§2)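 Cryptococcus neoformans tested by CLSI broth microdilution in RPMI 1640, with serial two-fold dilutions from DMSO stocks at 100× the top concentration, final 0.125–64. Inoculum was 1.0–1.5 × 10^3 cells mL−1 at 35 °C, with growth read at 72 h. MIC is the lowest concentration with ≥50% growth inhibition versus control. Median of five replicates, plus geometric mean.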

Cryptococcus neoformans [13] = assay: Antifungal activity against Cryptococcus neoformans PMC 2136 after 72 hrs by CLSI broth microdilution method; format: functional; settings: PMC 2136, 72 h; summary of the method: as §2
Cryptococcus neoformans [14] = assay: Antifungal activity against Cryptococcus neoformans PMC 2115 after 72 hrs by CLSI broth microdilution method; format: functional; settings: PMC 2115, 72 h; summary of the method: as §2
Cryptococcus neoformans [15] = assay: Antifungal activity against Cryptococcus neoformans PMC 2103 after 72 hrs by CLSI broth microdilution method; format: functional; settings: PMC 2103, 72 h; summary of the method: as §2
Cryptococcus neoformans [16] = assay: Antifungal activity against Cryptococcus neoformans PMC 2107 after 72 hrs by CLSI broth microdilution method; format: functional; settings: PMC 2107, 72 h; summary of the method: as §2
Cryptococcus neoformans [17] = assay: Antifungal activity against Cryptococcus neoformans PMC 2102 after 72 hrs by CLSI broth microdilution method; format: functional; settings: PMC 2102, 72 h; summary of the method: as §2
Cryptococcus neoformans [18] = assay: Antifungal activity against Cryptococcus neoformans DSM 11959 after 72 hrs by CLSI broth microdilution method; format: functional; settings: DSM 11959, 72 h; summary of the method: as §2
Cryptococcus neoformans [19] = assay: Antifungal activity against Cryptococcus neoformans PMC 2111 after 72 hrs by CLSI broth microdilution method; format: functional; settings: PMC 2111, 72 h; summary of the method: as §2
[20] = tested on: Trichophyton mentagrophytes; assay: Antifungal activity against Trichophyton mentagrophytes DSM 4870 after 72 hrs by CLSI broth microdilution method; format: functional; settings: DSM 4870, 72 h
Summary of the method: (§3)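 Dermatophytes tested by CLSI broth microdilution for filamentous fungi (M38-A2). Serial two-fold dilutions of DMSO-dissolved compound in RPMI 1640, final 0.125–64. Inoculum was 0.4–5 × 10^4 CFU mL−1, incubated at 35 °C and read at 72 h. MIC80 is the lowest concentration giving ≥80% growth inhibition versus growth control. Median of five replicates, plus geometric mean.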

[21] = tested on: Trichophyton mentagrophytes; assay: Antifungal activity against Trichophyton mentagrophytes PMC 6515 after 72 hrs by CLSI broth microdilution method; format: functional; settings: PMC 6515, 72 h; summary of the method: as §3
[22] = tested on: Trichophyton mentagrophytes; assay: Antifungal activity against Trichophyton mentagrophytes PMC 6531 after 72 hrs by CLSI broth microdilution method; format: functional; settings: PMC 6531, 72 h; summary of the method: as §3
[23] = tested on: Trichophyton mentagrophytes; assay: Antifungal activity against Trichophyton mentagrophytes PMC 6509 after 72 hrs by CLSI broth microdilution method; format: functional; settings: PMC 6509, 72 h; summary of the method: as §3
[24] = tested on: Trichophyton mentagrophytes; assay: Antifungal activity against Trichophyton mentagrophytes PMC 6503 after 72 hrs by CLSI broth microdilution method; format: functional; settings: PMC 6503, 72 h; summary of the method: as §3
[25] = tested on: Trichophyton mentagrophytes; assay: Antifungal activity against Trichophyton mentagrophytes PMC 6552 after 72 hrs by CLSI broth microdilution method; format: functional; settings: PMC 6552, 72 h; summary of the method: as §3
Nannizzia gypsea [26] = assay: Antifungal activity against Microsporum gypseum PMC 7303 after 72 hrs by CLSI broth microdilution method; format: functional; settings: PMC 7303, 72 h; summary of the method: as §3
Nannizzia gypsea [27] = assay: Antifungal activity against Microsporum gypseum PMC 7331 after 72 hrs by CLSI broth microdilution method; format: functional; settings: PMC 7331, 72 h; summary of the method: as §3
Nannizzia gypsea [28] = assay: Antifungal activity against Microsporum gypseum DSM 3824 after 72 hrs by CLSI broth microdilution method; format: functional; settings: DSM 3824, 72 h; summary of the method: as §3
Candida albicans [29] = assay: Antifungal activity against Candida albicans PMC 1040R after 48 hrs by CLSI broth microdilution method; format: functional; summary of the method: as §1
Candida albicans [30] = assay: Antifungal activity against Candida albicans PMC 1041R after 48 hrs by CLSI broth microdilution method; format: functional; summary of the method: as §1
Nakaseomyces glabratus [31] = assay: Antifungal activity against Candida glabrata PMC 0850R after 48 hrs by CLSI broth microdilution method; format: functional; summary of the method: as §1
Nakaseomyces glabratus [32] = assay: Antifungal activity against Candida glabrata PMC 0851R after 48 hrs by CLSI broth microdilution method; format: functional; summary of the method: as §1
Nakaseomyces glabratus [33] = assay: Antifungal activity against Candida glabrata PMC 0852R after 48 hrs by CLSI broth microdilution method; format: functional; summary of the method: as §1
Nakaseomyces glabratus [34] = assay: Antifungal activity against Candida glabrata PMC 0853R after 48 hrs by CLSI broth microdilution method; format: functional; summary of the method: as §1
Candida albicans [35] = assay: Antifungal activity against Candida albicans PMC 1042R after 48 hrs by CLSI broth microdilution method; format: functional; summary of the method: as §1
[36] = Cytotoxicity against human A549 cells after 48 hrs by MTT assay; format: cell-based
Summary of the method: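 A549 cells (ATCC CCL-185) seeded at 2 × 10^4/well in phenol-red-free RPMI 1640 with 10% FBS, L-glutamine, penicillin and streptomycin, at 37 °C and 5% CO2. Exposed 48 h to DMSO-dissolved compounds (final 16–256; at least five concentrations, triplicate). MTT added for 3–4 h, crystals solubilized, OD read at 570 nm. CC50 taken versus the DMSO control. Mean ± SD of two independent experiments.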

Candida albicans [37] = assay: Antifungal activity against Candida albicans ATCC 24433 after 48 hrs by CLSI broth microdilution method; format: functional; settings: ATCC 24433, 48 h; summary of the method: as §1
Candida albicans [38] = assay: Antifungal activity against Candida albicans ATCC 3153 after 48 hrs by CLSI broth microdilution method; format: functional; settings: ATCC 3153, 48 h; summary of the method: as §1
Candida albicans [39] = assay: Antifungal activity against Candida albicans ATCC 10231 after 48 hrs by CLSI broth microdilution method; format: functional; settings: ATCC 10231, 48 h; summary of the method: as §1
Candida albicans [40] = assay: Antifungal activity against Candida albicans ATCC 76615 after 48 hrs by CLSI broth microdilution method; format: functional; settings: ATCC 76615, 48 h; summary of the method: as §1
Candida albicans [41] = assay: Antifungal activity against Candida albicans ATCC 10261 after 48 hrs by CLSI broth microdilution method; format: functional; settings: ATCC 10261, 48 h; summary of the method: as §1

O=C(OC(Cn1ccnc1)c1ccc(Cl)cc1)N1CCN(c2ccc(Cl)cc2)CC1 (stereo unspecified)
2 µg/mL: MIC50 (Cryptococcus neoformans [18]) | MIC50 (Cryptococcus neoformans [19]) | MIC80 [24] | MIC80 (Nannizzia gypsea [26]) | MIC80 (Nannizzia gypsea [27]) | MIC50 (Candida albicans [40])
0.25 µg/mL: MIC50 (Candida albicans [3])
1 µg/mL: MIC50 (Pichia kudriavzevii [5]) | MIC50 (Candida parapsilosis [8]) | MIC50 (Candida parapsilosis [9]) | MIC50 (Nakaseomyces glabratus [10]) | MIC80 [25] | MIC50 (Candida albicans [37])
0.5 µg/mL: MIC50 (Candida albicans [1]) | MIC50 (Candida albicans [2]) | MIC50 (Candida albicans [38]) | MIC50 (Candida albicans [39]) | MIC50 (Candida albicans [41])
82.2 µg/mL: CC50 at 48 h [36]
32 µg/mL: MIC50 (Candida albicans [29])
8 µg/mL: MIC50 (Nakaseomyces glabratus [11]) | MIC80 [20] | MIC80 [22] | MIC80 [23] | MIC80 (Nannizzia gypsea [28]) | MIC50 (Candida albicans [30]) | MIC50 (Nakaseomyces glabratus [31]) | MIC50 (Nakaseomyces glabratus [32])
4 µg/mL: MIC50 (Pichia kudriavzevii [4]) | MIC50 (Candida tropicalis [6]) | MIC50 (Candida tropicalis [7]) | MIC50 (Cryptococcus neoformans [12]) | MIC50 (Cryptococcus neoformans [13]) | MIC50 (Cryptococcus neoformans [14]) | MIC50 (Cryptococcus neoformans [15]) | MIC50 (Cryptococcus neoformans [16]) | MIC50 (Cryptococcus neoformans [17]) | MIC80 [21] | MIC50 (Nakaseomyces glabratus [33]) | MIC50 (Nakaseomyces glabratus [34]) | MIC50 (Candida albicans [35])
